Published values gathered from unrelated publications.
Protocols differ between the studies behind these lines.
CDK4 with cyclin D1: Cyclin-dependent kinase 4, with cyclin D1 (CDK4, Homo sapiens, UniProt P11802)
CDK4 with cyclin D3: Cyclin-dependent kinase 4, with cyclin D3 (CDK4, Homo sapiens, UniProt P11802)
CDK4: Cyclin-dependent kinase 4 (CDK4, Homo sapiens, UniProt P11802)

For `CC(=O)c1c(NS(C)(=O)=O)c2cc(-c3ccc(Cl)cc3)c(-c3ccc(Cl)cc3Cl)nc2n(C)c1=O`, the remaining binding was 100% (CDK4 with cyclin D1; cell-free assay; competition with immobilised ligand; 1 µM).
`N[C@@H]1CCN(c2nccc(-c3cnn4ncccc34)n2)C1` has a remaining binding of 100% (CDK4 with cyclin D3; binding; 1 µM).
The remaining binding of `c1ccc(N2CCN(Cc3nc4ccccc4[nH]3)CC2)nc1` is reported as 100% (CDK4; binding; competition with immobilised ligand; 1 µM).
`CN(CCCC(F)(F)F)c1nccc(-c2cnn3ncccc23)n1` has a remaining binding of 61% (CDK4 with cyclin D1; binding; 1 µM).
The remaining binding of `O=C(Nc1cnc(Oc2ccc(F)cc2)nc1)N1CCc2ncccc2[C@@H]1c1ccc(F)cc1` is reported as 100% (CDK4 with cyclin D1; cell-free assay; competition with immobilised ligand; 1 µM).
`CNC(=O)[C@@H]1CC[C@@H](n2c(-c3ccc4cnccc4c3)nc3ccc(C(=O)NCc4cccc(C(N)=O)c4)cc32)C1` gave a remaining binding of 100% (CDK4 with cyclin D1; binding; competition with immobilised ligand; 1 µM).
For `O=C(NCC1CCOCC1)c1n[nH]cc1NC(=O)c1c(F)cccc1F`, the remaining binding was 92% (CDK4; binding; competition with immobilised ligand; 1 µM).
`Cc1cnc(Nc2ccc(C(=O)N3CCC(N4CCCC4)CC3)cc2)nc1-c1cc2ccccc2s1` has a remaining binding of 2.7% (CDK4 with cyclin D3; binding; competition with immobilised ligand; 1 µM).
The remaining binding of `O=C(O)[C@@H]1[C@@H](Cn2nnc3ccccc3c2=O)CC[C@H]1C(=O)c1ccc(OCCC2CCOCC2)cc1` is reported as 83% (CDK4 with cyclin D3; cell-free assay; competition with immobilised ligand; 1 µM).
The remaining binding of `C[C@@H]1CCN(c2nccc(-c3cnn4ncccc34)n2)C1` is reported as 79% (CDK4; binding; 1 µM).
For `O=C(c1ccc(Nc2ncc(Cl)c(-c3cc4ccccc4s3)n2)cc1)N1CCC(N2CCCC2)CC1`, the remaining binding was 3.6% (CDK4 with cyclin D1; binding; competition with immobilised ligand; 1 µM).
`COc1cnc(Nc2cccc(S(N)(=O)=O)c2)nc1N1CCN(c2ccccc2)CC1` gave a remaining binding of 78% (CDK4 with cyclin D1; binding; competition with immobilised ligand; 1 µM).
For `COc1ncc2cc3ccccc3nc2c1C#N`, the remaining binding was 74% (CDK4; cell-free assay; competition with immobilised ligand; 5 µM).
`CN(C)c1nccc(-c2cnn3ncccc23)n1` gave a remaining binding of 92% (CDK4; binding; 1 µM).
The remaining binding of `CCCOc1ccc([C@@H]2[C@@H](C(=O)O)[C@H](c3ccc4c(c3)OCO4)CN2CC(=O)Nc2c(CC)cccc2CC)cc1` is reported as 84% (CDK4; cell-free assay; competition with immobilised ligand; 1 µM).
`O=C(NCCCN1CCOCC1)c1ccc(Nc2nccc(-c3cc4ccccc4s3)n2)cc1` has a remaining binding of 83% (CDK4 with cyclin D1; binding; competition with immobilised ligand; 1 µM).
For `FC(F)(F)Oc1cccc(-c2cnc3ccc(-c4ccncc4)nn23)c1`, the remaining binding was 46% (CDK4 with cyclin D1; cell-free assay; competition with immobilised ligand; 5 µM).
For `Cc1c[nH]c2nccc(Oc3c(F)cc(Nc4cc(Cl)nc(N)n4)cc3F)c12`, the remaining binding was 67% (CDK4; cell-free assay; competition with immobilised ligand; 0.1 µM).
`COc1ccnn2ncc(-c3ccnc(N(C)C)n3)c12` has a remaining binding of 95% (CDK4; binding; 1 µM).
`C=CC(=O)N1CCC(C(=O)NCC(=O)N2CCN(c3nc(-c4cnc(N)nc4C(F)F)nc(N4CCOCC4)n3)CC2)CC1` gave a remaining binding of 92% (CDK4; binding; competition with immobilised ligand; 1 µM).
